Measured values as given in ChEMBL document CHEMBL1153240, “Microwave assisted synthesis and in vitro cytotoxicities of substituted (Z)-2-amino-5-(1-benzyl-1H-indol-3-yl)methylene-1-methyl-1H-imidazol-4(5H)-ones against human tumor cell lines” (2010).

How the values were obtained:
Type in all cases: functional
SNB-75 = test: Cytotoxicity against human SNB75 cells
How it was run: (§1)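 NCI 60-cell-line panel, five-dose response study. Effect is plotted against log10 drug concentration for each cell line. GI50 is the molar concentration giving a 50% reduction in net protein increase relative to control cells. LC50 is the concentration lethal to 50% of cells.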

HCT-116 = test: Cytotoxicity against human HCT116 cells; how it was run: as §1
SNB-19 = test: Cytotoxicity against human SNB19 cells; how it was run: as §1
[1] = Cytotoxicity against human Hs 578T cells; how it was run: as §1
NCI-H322M = test: Cytotoxicity against human NCI-H322M cells; how it was run: as §1
A498 = test: Cytotoxicity against human A498 cells; how it was run: as §1
HOP-62 = test: Cytotoxicity against human HOP62 cells; how it was run: as §1
IGROV-1 = test: Cytotoxicity against human IGROV1 cells; how it was run: as §1
A549 = test: Cytotoxicity against human A549 cells; how it was run: as §1
LOX IMVI = test: Cytotoxicity against human LOXIMVI cells; how it was run: as §1
CCRF-CEM = test: Cytotoxicity against human CCRF-CEM cells; how it was run: as §1
NCI-H226 = test: Cytotoxicity against human NCI-H226 cells; how it was run: as §1
SK-MEL-2 = test: Cytotoxicity against human SK-MEL-2 cells; how it was run: as §1
NCI-H23 = test: Cytotoxicity against human NCI-H23 cells; how it was run: as §1
Malme-3M = test: Cytotoxicity against human MALME-3M cells; how it was run: as §1
MOLT-4 = test: Cytotoxicity against human MOLT4 cells; how it was run: as §1
KM12 = test: Cytotoxicity against human KM12 cells; how it was run: as §1
U-251 = test: Cytotoxicity against human U251 cells
How it was run: (§2)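 NCI 60 human tumor cell line panel, five-dose dose-response study. Cytotoxic effect was plotted against log10 drug concentration for each cell line. GI50 is the molar concentration giving 50% reduction in net protein increase versus control cells. LC50 is the concentration lethal to 50% of cells.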

786-0 = test: Cytotoxicity against human 786-0 cells; how it was run: as §1
SN12C = test: Cytotoxicity against human SN12C cells; how it was run: as §1
COLO 205 = test: Cytotoxicity against human COLO205 cells
How it was run: (§3)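 NCI 60-cell-line panel, five-concentration dose-response. Cytotoxic effect was plotted against log10 drug concentration for each line. GI50 is the molar concentration giving a 50% reduction in net protein increase relative to control cells. LC50 is the concentration lethal to 50% of cells. Both were read from the curves.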

NCI-H522 = test: Cytotoxicity against human NCI-H522 cells; how it was run: as §1
NCI-H460 = test: Cytotoxicity against human NCI-H460 cells; how it was run: as §1
MDA-MB-468 = test: Cytotoxicity against human MDA-MB-468 cells; how it was run: as §1
OVCAR-8 = test: Cytotoxicity against human OVCAR8 cells; how it was run: as §1
OVCAR-3 = test: Cytotoxicity against human OVCAR-3 cells; how it was run: as §1
EKVX = test: Cytotoxicity against human EKVX cells; how it was run: as §1
SF-539 = test: Cytotoxicity against human SF539 cells; how it was run: as §1
SK-MEL-5 = test: Cytotoxicity against human SK-MEL-5 cells; how it was run: as §1
K562 = test: Cytotoxicity against human K562 cells; how it was run: as §1
BT-549 = test: Cytotoxicity against human BT549 cells; how it was run: as §1
M14 = test: Cytotoxicity against human M14 cells; how it was run: as §1
SF-295 = test: Cytotoxicity against human SF295 cells; how it was run: as §1
SK-MEL-28 = test: Cytotoxicity against human SK-MEL-28 cells; how it was run: as §1
RXF 393 = test: Cytotoxicity against human RXF393 cells; how it was run: as §1
SF-268 = test: Cytotoxicity against human SF268 cells; how it was run: as §1
MDA-MB-435 = test: Cytotoxicity against human MDA-MB-435 cells; how it was run: as §3
SW-620 = test: Cytotoxicity against human SW620 cells; how it was run: as §2
UACC-257 = test: Cytotoxicity against human UACC257 cells; how it was run: as §2
SK-OV-3 = test: Cytotoxicity against human SKOV3 cells; how it was run: as §1
UO-31 = test: Cytotoxicity against human UO31 cells; how it was run: as §2
MDA-MB-231 = test: Cytotoxicity against human MDA-MB-231 cells; how it was run: as §1
DU-145 = test: Cytotoxicity against human DU145 cells; how it was run: as §1
OVCAR-5 = test: Cytotoxicity against human OVCAR5 cells; how it was run: as §1
CAKI-1 = test: Cytotoxicity against human Caki1 cells; how it was run: as §1
HT-29 = test: Cytotoxicity against human HT-29 cells; how it was run: as §3
HCT-15 = test: Cytotoxicity against human HCT15 cells; how it was run: as §1
ACHN = test: Cytotoxicity against human ACHN cells; how it was run: as §1
PC-3 = test: Cytotoxicity against human PC3 cells; how it was run: as §1
NCI/ADR-RES = test: Cytotoxicity against human NCI/ADR-RES cells; how it was run: as §1
MCF7 = test: Cytotoxicity against human MCF7 cells; how it was run: as §1
OVCAR-4 = test: Cytotoxicity against human OVCAR4 cells; how it was run: as §1
SR = test: Cytotoxicity against human SR cells; how it was run: as §1
HL-60 = test: Cytotoxicity against human HL60 cells; how it was run: as §1
HOP-92 = test: Cytotoxicity against human HOP92 cells; how it was run: as §1
HCC 2998 = test: Cytotoxicity against human HCC2998 cells; how it was run: as §1
T47D = test: Cytotoxicity against human T47D cells; how it was run: as §2
TK-10 = test: Cytotoxicity against human TK10 cells; how it was run: as §2
[2] = Cytotoxicity against human […] cells; how it was run: as §1
[3] = read-out: LC50 (the source's name)

COC(=O)c1ccc(Cn2cc(/C=C3/C(=O)N=C(N)N3C)c3ccccc32)cc1
GI50 (SNB-75): 1.46 µM
LC50 (concentration lethal to 50% of cells) (SNB-75): 5.47 µM
GI50 (HCT-116): 1.79 µM
CC50 (HCT-116; [3]): 7.7 µM
GI50 (SNB-19): 2.39 µM
CC50 (SNB-19; [3]): 31 µM
GI50 [1]: 2.17 µM
LC50 [1]: > 100 µM
GI50 (NCI-H322M): 2.56 µM
CC50 (NCI-H322M; [3]): > 100 µM
GI50 (A498): 14.1 µM
CC50 (A498; [3]): 53.2 µM
GI50 (HOP-62): 1.99 µM
CC50 (HOP-62; [3]): 33 µM
GI50 (IGROV-1): 5.91 µM
CC50 (IGROV-1; [3]): > 100 µM
GI50 (A549): 5.05 µM
CC50 (A549; [3]): > 100 µM
GI50 (LOX IMVI): 1.89 µM
LC50 (LOX IMVI): 8.66 µM
GI50 (CCRF-CEM): 2.91 µM
CC50 (CCRF-CEM; [3]): > 100 µM
GI50 (NCI-H226): 2.26 µM
LC50 (NCI-H226): > 100 µM
GI50 (SK-MEL-2): 2.7 µM
CC50 (SK-MEL-2; [3]): > 100 µM
GI50 (NCI-H23): 3.23 µM
LC50 (concentration lethal to 50% of cells) (NCI-H23): 58.8 µM
GI50 (Malme-3M): 1.7 µM
CC50 (Malme-3M; [3]): 8.33 µM
GI50 (MOLT-4): 2.42 µM
CC50 (MOLT-4; [3]): > 100 µM
GI50 (KM12): 3.18 µM
CC50 (KM12; [3]): > 100 µM
GI50 (U-251): 1.81 µM
CC50 (U-251; [3]): 7.72 µM
GI50 (786-0): 1.75 µM
LC50 (786-0): 5.85 µM
GI50 (SN12C): 1.74 µM
CC50 (SN12C; [3]): 8.59 µM
GI50 (COLO 205): 1.91 µM
GI50 (NCI-H522): 1.93 µM
LC50 (NCI-H522): > 100 µM
GI50 (NCI-H460): 2.55 µM
CC50 (NCI-H460; [3]): > 100 µM
GI50 (MDA-MB-468): 1.63 µM
LC50 (MDA-MB-468): 6.78 µM
GI50 (OVCAR-8): 3.45 µM
CC50 (OVCAR-8; [3]): > 100 µM
GI50 (OVCAR-3): 2.29 µM
CC50 (OVCAR-3; [3]): 7.98 µM
GI50 (EKVX): > 100 µM
CC50 (EKVX; [3]): > 100 µM
GI50 (SF-539): 1.54 µM
CC50 (SF-539; [3]): 5.56 µM
GI50 (SK-MEL-5): 1.69 µM
LC50 (SK-MEL-5): 5.75 µM
GI50 (K562): 2.23 µM
CC50 (K562; [3]): > 100 µM
GI50 (BT-549): 1.73 µM
CC50 (BT-549; [3]): > 100 µM
GI50 (M14): 1.9 µM
LC50 (M14): 7.25 µM
GI50 (SF-295): 2.36 µM
CC50 (SF-295; [3]): > 100 µM
GI50 (SK-MEL-28): 1.78 µM
CC50 (SK-MEL-28; [3]): 6.14 µM
GI50 (RXF 393): 1.95 µM
CC50 (RXF 393; [3]): 8.71 µM
GI50 (SF-268): 2.56 µM
CC50 (SF-268; [3]): > 100 µM
GI50 (MDA-MB-435): 1.93 µM
GI50 (SW-620): 2.2 µM
CC50 (SW-620; [3]): > 100 µM
GI50 (UACC-257): 17.9 µM
LC50 (UACC-257): > 100 µM
GI50 (SK-OV-3): 1.98 µM
CC50 (SK-OV-3; [3]): 8.68 µM
GI50 (UO-31): 3.2 µM
CC50 (UO-31; [3]): > 100 µM
GI50 (MDA-MB-231): 2.01 µM
LC50 (MDA-MB-231): 14.3 µM
GI50 (DU-145): 2.25 µM
CC50 (DU-145; [3]): 14.8 µM
GI50 (OVCAR-5): 1.9 µM
CC50 (OVCAR-5; [3]): 18.5 µM
GI50 (CAKI-1): 35.1 µM
GI50 (HT-29): 2.17 µM
GI50 (HCT-15): 2.27 µM
CC50 (HCT-15; [3]): > 100 µM
GI50 (ACHN): 1.76 µM
CC50 (ACHN; [3]): 6.14 µM
GI50 (PC-3): 6.27 µM
CC50 (PC-3; [3]): > 100 µM
GI50 (NCI/ADR-RES): 9.46 µM
CC50 (NCI/ADR-RES; [3]): > 100 µM
GI50 (MCF7): 2.45 µM
CC50 (MCF7; [3]): 77.8 µM
GI50 (OVCAR-4): 2.18 µM
CC50 (OVCAR-4; [3]): > 100 µM
GI50 (SR): 2.48 µM
CC50 (SR; [3]): > 100 µM
GI50 (HL-60): 2.67 µM
LC50 (HL-60): > 100 µM
GI50 (HOP-92): 1.51 µM
CC50 (HOP-92; [3]): 7.75 µM
GI50 (HCC 2998): 2.99 µM
CC50 (HCC 2998; [3]): 4.71 µM
GI50 (T47D): 1.5 µM
CC50 (T47D; [3]): 5.74 µM
GI50 (TK-10): 3.16 µM
CC50 (TK-10; [3]): > 100 µM
GI50 [2]: 3.25 µM
LC50 (concentration lethal to 50% of cells) [2]: > 100 µM
